Bioassay records as filed in PubChem.
Tn7 DDE FP: inhibitors of Tn7 peptide binding to human fibrin DD(E); inhibition, % at 8.3 µM; P02675; FP displacement of FITC-Tn7 peptide from fibrin DD(E); 0% = median of compound wells per plate; 370,000 tested, 0.13% active; AID 720508;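 active means inhibition above the mean of compounds falling within the control limits plus 3 SD of them, cut at about 14% in these data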;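 further: 0% = plate median of compound wells and 100% = 10 µM Aha-Tn7 peptide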
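Measure: % inhibition scaled between sample-field median and high-control FP; Test system: human fibrin DD(E); Quantity: 2 µM final DD(E) protein; Doses: one dose, 8.3 µM nominal; Schedule: compound with protein 10 min, then 3 h after probe, room temperature; Detection: fluorescence polarization; Medium: Tris buffer with calcium and detergent, pH 7.8.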
DDE Tn6 FP inh: inhibitors of Tn6 peptide binding to human fibrin DD(E). P02675. Fibrin DD(E) TRITC-Tn6 fluorescence polarization displacement. inhibition, % at 8.3 µM. 370,000 tested, 0.21% active;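 active means inhibition above a per-campaign cutoff: mean of compounds within control limits plus 3 SD, cut at about 15% in these data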;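 further: 0% = median of all compound wells on the plate and 100% = blocking peptide control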
PLC-beta3 inh: PLC-beta3 (human) inhibition, primary screen; Q01970; Purified PLC-beta3, fluorogenic substrate, fluorescence; inhibition, % at 12.2 µM; 370,000 tested, 0.18% active; AID 720704; in the data active means inhibition above about 11%;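 further: 0% = median of compound wells on plate and 100% = full blocker control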
proKLK7 act: activators of human kallikrein-7 zymogen | purified proKLK7, EDANS-DABCYL substrate fluorescence; 100% is mature enzyme control, 0% vehicle | activation, % at 7 µM | 370,000 tested, 0.9% active;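 active means activation above the mean of all tested compounds plus 3 SD, computed per campaign excluding outliers beyond control limits, cut at about 13% in these data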
PLCg1 inh: blocks human PLC-gamma1 enzyme activity; purified PLC-gamma1, fluorogenic substrate, fluorescence; inhibition, % at 12.2 µM; 370,000 tested, 0.84% active; AID 720700
CendR NRP1 mod: modulators of CendR peptide binding to human neuropilin-1 | 360,000 tested, 0.85% active | inhibition, % at 25 µM | AID 602438 | FAM-RPARPAR peptide binding to NRP-1, fluorescence polarization;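 active means inhibition or corrected inhibition above about 18%, plus a signal ratio from 0.5 to 1.5, limit read from the data, passing the limit was not always enough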
PLCg1 ctr: inhibits human PLC-gamma1 in PLC-beta3 counter-screen; inhibition, % at 12.3 µM; shares compounds with PLCg1 inh; 3,300 tested, 3.1% active; purified PLC-gamma1, fluorogenic substrate, fluorescence
PLCb3 confirm: confirmation of human PLC-beta3 inhibitors. shares compounds with PLCg1 inh. AID 743261. inhibition, % at 12.3 µM. purified PLC-beta3, fluorogenic substrate fluorescence. 3,300 tested, 1% active; in the data active means inhibition above about 11%
An asterisk follows results filed as active. Hits are enriched below; roughly 3% of the tested compounds scored in any of these assays. Unless noted, no stated cut-off is given here; in the data, active means inhibition above about 9.5%; inactive means the rest.

`COc1ccc(-c2csc(=NCCO)n2-c2ccccc2)cc1` gave Tn7 DDE FP 0, DDE Tn6 FP inh -6, PLC-beta3 inh -4, proKLK7 act 0, PLCg1 inh 10.0*, CendR NRP1 mod -3, PLCg1 ctr -3 and PLCb3 confirm -1.
`CCc1nc(SCC(=O)NCc2ccc(F)cc2)c2c(=O)n(C)c(=O)n(C)c2n1` gave Tn7 DDE FP 7, DDE Tn6 FP inh 8, PLC-beta3 inh 3, proKLK7 act 0, PLCg1 inh 46*, CendR NRP1 mod -6, PLCg1 ctr -9 and PLCb3 confirm -4.
Screening CC1(C)Cc2c(sc(/N=C/N3CCCC3)c2C#N)C(C)(C)N1 returned Tn7 DDE FP -2, DDE Tn6 FP inh 2, PLC-beta3 inh 13*, proKLK7 act -1, PLCg1 inh 19*, CendR NRP1 mod 14, PLCg1 ctr -4 and PLCb3 confirm 0.
For CC(C)(C)OC(=O)NCCCC[C@H](NC(=O)c1[nH]cnc1C(=O)N[C@@H](Cc1ccccc1)C(=O)OCc1ccccc1)C(=O)OC(C)(C)C the results were Tn7 DDE FP -2, DDE Tn6 FP inh -9, PLC-beta3 inh 10, proKLK7 act 0, PLCg1 inh 10.0*, CendR NRP1 mod 2, PLCg1 ctr -4 and PLCb3 confirm -7.
Screening CC(C)N(Cc1ccccc1)C(=O)CN1C(=O)NC2(CCCC2)C1=O returned Tn7 DDE FP -6, DDE Tn6 FP inh -4, PLC-beta3 inh 5, proKLK7 act 0, PLCg1 inh 10*, CendR NRP1 mod 20, PLCg1 ctr -8 and PLCb3 confirm -4.
O=c1c2ccc(Cl)cc2[nH]c(=S)n1CCCN1CCOCC1 was read as Tn7 DDE FP 2, DDE Tn6 FP inh 12, PLC-beta3 inh 12*, proKLK7 act 0, PLCg1 inh 3, CendR NRP1 mod -5, PLCg1 ctr -5 and PLCb3 confirm -3.
`CCCCCc1ccc(-c2n[nH]c(=O)c3ccccc23)cc1` gave Tn7 DDE FP 5, DDE Tn6 FP inh -5, PLC-beta3 inh -6, proKLK7 act 0 and PLCg1 inh 2.
For O=C(CCn1c(=S)oc2ccccc21)N1CCCCC1 the results were Tn7 DDE FP 8, DDE Tn6 FP inh 6, PLC-beta3 inh -3, proKLK7 act 0, PLCg1 inh -2 and CendR NRP1 mod 5.
COc1ccc(OC)c(S(=O)(=O)N2CCC(C(=O)NCC3COCCO3)CC2)c1 (configuration not stated) was read as Tn7 DDE FP -3, DDE Tn6 FP inh 8, PLC-beta3 inh 2, proKLK7 act 0 and PLCg1 inh 1.
`CN(Cc1ccccc1)C(=O)c1cccnc1` gave Tn7 DDE FP 4, DDE Tn6 FP inh 10, PLC-beta3 inh -11, proKLK7 act 0, PLCg1 inh 0 and CendR NRP1 mod 9.
Screening Cc1ccc2cc(CCNC(=O)c3cccc([N+](=O)[O-])c3)c(=O)[nH]c2c1C returned Tn7 DDE FP -3, DDE Tn6 FP inh -4, PLC-beta3 inh -1, proKLK7 act 0, PLCg1 inh 10*, CendR NRP1 mod -10, PLCg1 ctr 3 and PLCb3 confirm 1.
`O=C(c1ccco1)N1CCN(Cc2cc(=O)c(OCc3ccc([N+](=O)[O-])cc3)co2)CC1` gave Tn7 DDE FP -4, DDE Tn6 FP inh 3, PLC-beta3 inh 4, proKLK7 act 0, PLCg1 inh 11*, CendR NRP1 mod 10, PLCg1 ctr -2 and PLCb3 confirm -3.
`COc1ccc(CN2C(=O)CN=C2Nc2cccc(C)c2C)cc1` gave Tn7 DDE FP -3, DDE Tn6 FP inh 5, PLC-beta3 inh 6, proKLK7 act 0, PLCg1 inh 9.8*, CendR NRP1 mod 6, PLCg1 ctr -4 and PLCb3 confirm -1.
